The values that follow come from ChEMBL document CHEMBL4513216, “Probing the Open Global Health Chemical Diversity Library for Multistage-Active Starting Points for Next-Generation Antimalarials” (ACS Infect Dis, 2020).

A short description of this series: Toxicity liver stage against HepG2, at 10uM. The format is cell-based. The arrangement: test concentration 10 uM, cell line HepG2-A16-CD81EGFP. As to conditions: human, HepG2-A16-CD81EGFP cells; read-out: INHIBITION
The method in brief:
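Uninfected HepG2-A16-CD81EGFP cells, 3 × 10^3 per well, 1536-well, plated on prespotted compound at 10 μM final, parasite-free screening media added to match infected plates; puromycin 10 μM positive, DMSO 0.5% negative; run in parallel with 48 h PbLuc assay at 37 °C, 5% CO2; viability by CellTiter-Glo luminescence, normalized to controls.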
Take `Cc1sc2nc(SC(C)c3nc(C(C)(C)C)no3)nc(N)c2c1C` (configuration not stated): the cytotoxicity at 10 µM is -1.13%.

As to `CCC(NC(=O)C(C)(C)C)c1ccccc1C` (configuration not stated), the cytotoxicity at 10 µM was 2.3%.

As to `CCN(Cc1ccco1)C(C)c1nc(C(C)(C)C)no1` (configuration not stated), the cytotoxicity at 10 µM amounted to 0.623%.

Take `O=C1COC2(COCCN(Cc3cccnc3)C2)CN1c1ccccc1` (configuration not stated): the cytotoxicity at 10 µM stood at 9.72%.

`O=C1CCC2(CCCN(C(=O)c3ccccn3)CC2)N1` (configuration not stated): the cytotoxicity at 10 µM is -2.51%.

On to `Cc1nc(Nc2ncc(C)s2)cc(C2CCCN2)n1` (configuration not stated), for which the cytotoxicity at 10 µM amounted to 82%.

Turning to `COC(C(=O)N1CCN(Cc2noc(C)n2)CC1)c1ccccc1` (configuration not stated), the cytotoxicity at 10 µM is -1.8%.

With `COc1c(Cl)cccc1NCc1csc(NC(C)=O)n1`, the cytotoxicity at 10 µM stood at 57.8%.

Regarding `COCCN1CCC2(CCN(C(=O)c3ccc(F)cc3)CC2)C1=O`, the cytotoxicity at 10 µM was 2.85%.

On to `CC(C)N1CCOCC2(CCN(c3cnccn3)CC2)C1`, for which the cytotoxicity at 10 µM is -109%.

Regarding `Cn1ccc(C(=O)NCc2ccccc2Cn2ccnc2)cc1=O`, the cytotoxicity at 10 µM amounted to 9.42%.

With `Cc1noc(C2CCN(C(=O)CCNS(C)(=O)=O)CC2)n1`, the cytotoxicity at 10 µM was -21%.

Regarding `Cc1ccn(CCC(=O)NCc2ccc(C)o2)n1`, the cytotoxicity at 10 µM is -2.96%.

Regarding `COc1ccc(CNC(c2cccc(F)c2)c2cnn(C)c2)cc1` (configuration not stated), the cytotoxicity at 10 µM turned out to be 4.91%.

`CN(C)C(=O)CC1CC2(CCN(c3ncccn3)CC2)c2ccccc21` (configuration not stated): the cytotoxicity at 10 µM is -16.7%.

In the case of `NC(=O)C1CCCN1Cc1nccn1CC(F)(F)F` (configuration not stated), the cytotoxicity at 10 µM is 12.2%.

In the case of `CN(CCNC(=O)Nc1ccncc1)C1CCCCC1`, the cytotoxicity at 10 µM was -0.39%.

As for `COc1ccc(Cl)cc1CCNC(=O)NCc1noc(C)n1`, the cytotoxicity at 10 µM is -4.76%.

On to `CC(C)N(C)Cc1n[nH]c2c1CCN(C(=O)c1cc[nH]n1)C2`, for which the cytotoxicity at 10 µM was -134%.

Take `CN(Cc1cnn(C)c1)Cc1nc(Cc2cccc(Cl)c2)no1`: the cytotoxicity at 10 µM is 6.53%.

Turning to `CNCc1cn(C[C@H]2CC3CCN2C[C@@H]3C(=O)Nc2ccccc2)nn1` (some centres not stated), the cytotoxicity at 10 µM was -0.288%.

On to `CCN(Cc1nonc1C)C(=O)c1cnccn1`, for which the cytotoxicity at 10 µM is -4.04%.

As to `c1cnn(CC2CN(c3ncnc4c3CCC4)CCO2)c1` (configuration not stated), the cytotoxicity at 10 µM turned out to be 31.2%.

With `O=C(O)c1cc(S(=O)(=O)Nc2cc(F)cc(F)c2)cc2c1OCCO2`, the cytotoxicity at 10 µM was -12.6%.

In the case of `CCOC(=O)c1cnn(-c2cc(Oc3cccc(C)c3)ncn2)c1N`, the cytotoxicity at 10 µM came to 16.9%.

As to `CN1CCCC1c1ccnc(-c2ccccn2)n1` (configuration not stated), the cytotoxicity at 10 µM is -5.26%.

As for `Cc1cnn(CC2CN(CC(=O)Nc3ccncc3)CCO2)c1` (configuration not stated), the cytotoxicity at 10 µM is -3.75%.

Turning to `CC(=O)N1C[C@H](NS(=O)(=O)c2cccc(Cl)c2)[C@@H](C(C)C)C1`, the cytotoxicity at 10 µM was determined as 7.82%.

In the case of `CC(Nc1cnn(C)c(=O)c1Cl)c1ccc(F)c(F)c1` (configuration not stated), the cytotoxicity at 10 µM stood at 31.3%.

In the case of `CN(Cc1cc2cc(F)ccc2[nH]1)C(=O)C1CC(=O)N(C2CC2)C1` (configuration not stated), the cytotoxicity at 10 µM is 0.0448%.

As to `CCn1cc(CN2CCCN(C(=O)c3cccc(C#N)c3)CC2)cn1`, the cytotoxicity at 10 µM worked out at 0.893%.

In the case of `O=C(c1ccco1)N(c1ccc(F)cn1)C1CCOCC1`, the cytotoxicity at 10 µM was -19.8%.

Consider `Cc1noc(C)c1CCC(=O)N[C@@H]1CC[C@@H](Oc2cccnc2)[C@@H]1O`, for which the cytotoxicity at 10 µM is -2.62%.

Turning to `CCNC(=O)C1(Cc2cc(-c3ccc(C)cc3)no2)CCCN(C)C1` (configuration not stated), the cytotoxicity at 10 µM came to 7.9%.

For `CCN1CCC2(COCc3c(C)nc(N(C)C)nc32)C1` (configuration not stated), the cytotoxicity at 10 µM turned out to be 5.76%.

With `CN(C)CCn1c(=O)oc2ccc(NC(=O)c3cc(Cl)c[nH]3)cc21`, the cytotoxicity at 10 µM was found to be 6.79%.

As for `NC(=O)NC(=O)CN1CCN(CC2CC2)c2ccccc21`, the cytotoxicity at 10 µM was 11.7%.

Consider `Cc1ccccc1C(C(=O)N(Cc1cnn(C)c1)CC(C)C)N(C)C` (configuration not stated), for which the cytotoxicity at 10 µM stood at 2.66%.

In the case of `Cc1nc(N2CCCCC2)ncc1-c1cc(O)nc(N2CCCCC2)n1`, the cytotoxicity at 10 µM amounted to 11.8%.

For `CC(C)CN1C(=O)C2(CCN(Cc3ccc(F)cc3)C2)c2ccccc21` (configuration not stated), the cytotoxicity at 10 µM is 13%.

For `CN(C)Cc1nnc2n1CCN(Cc1ccccn1)CC2`, the cytotoxicity at 10 µM is 2.05%.

For the compound `O=C(O)c1ccc(CCNC(=O)C2(O)Cc3ccccc3C2)cc1`, the cytotoxicity at 10 µM came out at 3.69%.

As for `OCc1ccc(-c2nccn2CCC2=CCCCC2)o1`, the cytotoxicity at 10 µM was found to be 4.19%.

Regarding `Cc1ccc(-c2nc(CN(Cc3cccs3)C3CCS(=O)(=O)C3)cs2)o1` (configuration not stated), the cytotoxicity at 10 µM stood at 11.4%.

As for `CSC1(CNC(=O)NC(C)c2ccc(F)cc2)CCOCC1` (configuration not stated), the cytotoxicity at 10 µM came out at 6.88%.

For the compound `CN1CCc2c(C#N)c(NCC3CCCO3)n3cnnc3c2C1` (configuration not stated), the cytotoxicity at 10 µM is 4.48%.

`CC(C)Sc1ccc(C(C)NC(=O)Cn2cccnc2=O)cc1` (configuration not stated): the cytotoxicity at 10 µM is 16.8%.

Take `O=C(CN1CCC2(CCCCC2)C1)NCC(F)(F)F`: the cytotoxicity at 10 µM was -10.5%.

Regarding `CC(=O)N1CC[C@@H]2CN(Cc3ccncc3)S(=O)(=O)[C@@H]2CC1`, the cytotoxicity at 10 µM turned out to be 5.07%.

Consider `Cc1ccc2c(c1)SCC(=O)N2Cc1noc(C2CCCO2)n1` (configuration not stated), for which the cytotoxicity at 10 µM is -0.0938%.

For `Cc1ccc2oc(CNC(C)c3nnc4n3CCCC4)cc2c1` (configuration not stated), the cytotoxicity at 10 µM was -17.9%.

For the compound `CCc1ccccc1CN1CC[C@@]2(O)CCN(S(=O)(=O)N(C)C)C[C@H]2C1`, the cytotoxicity at 10 µM was -2.19%.

As for `CN(C)S(=O)(=O)NCc1cccnc1Oc1ccccc1F`, the cytotoxicity at 10 µM worked out at 1.81%.

As to `CNc1nc2cn(CCc3ccc(Cl)cc3)c(=O)c-2c[nH]1`, the cytotoxicity at 10 µM stood at 5.2%.

For the compound `CCSc1cncc(N2CCC(NC(=O)C3CCCCC3)CC2)n1`, the cytotoxicity at 10 µM was found to be 16.8%.

As for `Cn1ncnc1CCNC(=O)c1cc(Cl)c(Cl)n1C`, the cytotoxicity at 10 µM was -5.12%.

For the compound `CS(=O)(=O)NC1CCN(Cc2coc(-c3ccccc3)n2)CC1`, the cytotoxicity at 10 µM is -43.3%.

For `COCC(=O)NCc1cc(=O)n2c(n1)CN(Cc1cccs1)CCC2`, the cytotoxicity at 10 µM is -96.5%.

As to `CC(C)(C)OC(=O)N1CCN(S(=O)(=O)CCCC#N)C2(CCCCC2)C1`, the cytotoxicity at 10 µM is -6.1%.

For the compound `Cn1cc(CN2CCCC(CCc3ccc(F)c(F)c3)C2)cn1` (configuration not stated), the cytotoxicity at 10 µM was -6.6%.

Consider `CN(C)[C@@H]1CCN(C(=O)C2CCOCC2)[C@H]1Cc1ccncc1`, for which the cytotoxicity at 10 µM is 1.72%.

Consider `Cc1ccc(CN2Cc3ccccc3OC3(CCC(CO)CC3)C2)o1` (configuration not stated), for which the cytotoxicity at 10 µM is -13.7%.

On to `CCN(Cc1ccncc1)C(=O)c1cc(C)c(C)c(S(N)(=O)=O)c1`, for which the cytotoxicity at 10 µM was -2.33%.

Take `Cc1nc(C)n(CC2CCCN2Cc2nc(-c3ccoc3)no2)n1` (configuration not stated): the cytotoxicity at 10 µM is -8.48%.

`CC(C)(C)Nc1c(C2CCCN(C(=O)C3CC3)C2)nc2ccccn12` (configuration not stated): the cytotoxicity at 10 µM is 8.07%.

Turning to `CCOc1ccnc(N2CCN(C(=O)c3ccc(OC)cc3)CC2)n1`, the cytotoxicity at 10 µM was -15.6%.

In the case of `Cc1cc(C(=O)N2CCN(c3ncc4c(n3)CCOC4)CC2)sc1C`, the cytotoxicity at 10 µM was determined as 0.794%.

In the case of `CC(CCN(C)C)NC(=O)c1cccc(C(F)(F)F)c1F` (configuration not stated), the cytotoxicity at 10 µM was -52.6%.

`CCc1cc(N2CCN(c3ccc(Cl)cn3)CC2)n2nccc2n1`: the cytotoxicity at 10 µM worked out at 23.1%.

As for `O=C(c1cccc(S(=O)(=O)NCCc2ccccn2)c1)N1CCOCC1`, the cytotoxicity at 10 µM was -0.764%.

Regarding `CN(C)c1ncccc1NC(=O)COCC1CC1`, the cytotoxicity at 10 µM is -4.69%.

`CCOc1nnc(CN(Cc2ccccc2)CC(O)c2ccco2)s1` (configuration not stated): the cytotoxicity at 10 µM is -1.57%.

Turning to `O=C(c1cncnc1)N1C[C@@H]2CC[C@H](Oc3cccc(F)c3)[C@@H]2C1`, the cytotoxicity at 10 µM was -17.1%.

For `CN(C)C(=O)CCS(=O)(=O)Cc1cc(Cl)c2c(c1)OCCO2`, the cytotoxicity at 10 µM amounted to 9.15%.

`Cc1ccc(C(F)(F)F)cc1NC(=O)C1CCCN1` (configuration not stated): the cytotoxicity at 10 µM came out at 4.28%.

`CCOCCN1CCCC1CS(N)(=O)=O` (configuration not stated): the cytotoxicity at 10 µM came out at 14.3%.

As to `Fc1ccc(-c2nnc(CN3CCCC(Cn4cncn4)C3)o2)cc1` (configuration not stated), the cytotoxicity at 10 µM is -4.87%.

Take `CCc1nc(CC(=O)Nc2cnn(CC3CCCO3)c2)cs1` (configuration not stated): the cytotoxicity at 10 µM was -3.11%.

Regarding `CN(C)CCN(C)C[C@@H]1CN(C(=O)NC2CCCC2)C[C@@H]1CO`, the cytotoxicity at 10 µM was 1.35%.

With `COc1ccc(CN2CCN(C(C)=O)CC3(CC(=O)N(C)C3)C2)cc1` (configuration not stated), the cytotoxicity at 10 µM turned out to be 9.74%.

For `CSc1ncccc1C(=O)N1C[C@@H]2CC[C@H]1CN(c1cnccn1)C2`, the cytotoxicity at 10 µM was -2.72%.

Regarding `COCCCC1(CO)CCCN(CCc2ccccc2)C1` (configuration not stated), the cytotoxicity at 10 µM is -9.99%.

Take `CC(C)Cc1noc(CN2CCOCC2C)n1` (configuration not stated): the cytotoxicity at 10 µM came out at 2.8%.

In the case of `Cc1c(NC(C)C(C)C)cccc1C(=O)NCc1nccn1C` (configuration not stated), the cytotoxicity at 10 µM is -5.99%.

On to `Cc1nc(C)n(CC2CCCN2CCCOc2ccc(C#N)cc2)n1` (configuration not stated), for which the cytotoxicity at 10 µM was -8.33%.

As to `CCOCCC(=O)Nc1cccc(Oc2ccccn2)c1`, the cytotoxicity at 10 µM was 8.32%.

On to `NC(=O)C1CCN(Cc2cccc(NC(=O)c3ccsc3)c2)CC1`, for which the cytotoxicity at 10 µM came out at 18.7%.

On to `c1ccc(NC[C@@H]2CCC[C@@H]3CN(Cc4cc[nH]n4)C[C@@H]32)nc1`, for which the cytotoxicity at 10 µM is -111%.

As to `CC(C)(C)NC(=O)COc1ccc(Oc2ccccn2)cc1`, the cytotoxicity at 10 µM came out at 7.32%.

In the case of `CN(CC1(C)COC1)C(=O)c1cc(-c2ccnn2C)nc2ccccc12`, the cytotoxicity at 10 µM is 6.57%.

As to `Cc1noc(Cl)c1CCC(=O)N1CCN(Cc2ccncc2)CC1`, the cytotoxicity at 10 µM is -14.2%.

Take `O=C(c1cscn1)N1CCC2(CC1)CN(c1ccccn1)CCO2`: the cytotoxicity at 10 µM is -71%.

Regarding `CC(=O)N1[C@H](Cn2cncn2)C[C@@H]2CN(CC3CC3)CC[C@@H]21`, the cytotoxicity at 10 µM is -3.64%.

Take `COc1cccc(CNCCc2cccc(C(N)=O)c2)c1`: the cytotoxicity at 10 µM is 9.83%.

Take `COCc1nc2cc(NCc3sc(C)nc3C)ccc2o1`: the cytotoxicity at 10 µM amounted to 29.1%.

Take `CNC(=O)NCC(=O)N(C)C(c1ccc(Cl)cc1)c1cccnc1` (configuration not stated): the cytotoxicity at 10 µM was determined as 9.61%.

On to `Cc1ccc(OCC(=O)Nc2cc(C(=O)O)cc(S(C)(=O)=O)c2)cc1C`, for which the cytotoxicity at 10 µM is -4.95%.
